Experimental findings from ChEMBL document CHEMBL4052818, “Design, Synthesis, and Biological Assessment of Biased Allosteric Modulation of the Urotensin II Receptor Using Achiral 1,3,4-Benzotriazepin-2-one Turn Mimics” (J Med Chem, 2017) are described below.

Active and inactive are the calls of the source. No cut-off for these calls is given here.

Assay [1] deals with T1, Urotensin-2 receptor (Rattus norvegicus) (UniProt P49684).
T1 sequence (whole entry): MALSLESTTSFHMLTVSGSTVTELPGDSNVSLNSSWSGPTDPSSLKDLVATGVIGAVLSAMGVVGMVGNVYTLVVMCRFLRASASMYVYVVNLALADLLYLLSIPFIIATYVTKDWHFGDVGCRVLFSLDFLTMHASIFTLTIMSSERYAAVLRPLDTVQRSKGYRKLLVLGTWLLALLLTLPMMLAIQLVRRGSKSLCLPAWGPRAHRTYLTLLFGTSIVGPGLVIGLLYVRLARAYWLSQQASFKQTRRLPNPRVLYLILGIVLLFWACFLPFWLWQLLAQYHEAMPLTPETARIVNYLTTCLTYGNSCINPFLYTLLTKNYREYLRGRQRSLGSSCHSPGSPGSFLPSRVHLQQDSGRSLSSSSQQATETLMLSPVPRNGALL
Briefly: Agonist activity at urotensin-2 receptor in Sprague-Dawley rat thoracic aorta assessed as induction of aortic ring contraction at 10^-5 M incubated for 15 mins. A digest of the protocol: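 Endothelium-denuded 4 mm thoracic aortic rings from adult male rats (250–300 g) were held in organ baths of oxygenated Krebs–Henseleit. A 40 mM KCl contraction served as the initial control. Each analogue was added alone at 10−5 M, and the contraction was expressed as % of the KCl response.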

Assay [2] deals with T1, Urotensin-2 receptor (Rattus norvegicus). Briefly: Allosteric modulation of urotensin-2 receptor in Sprague-Dawley rat thoracic aorta assessed as change in human urotensin-2-mediated aortic ring contraction by measuring urotensin-2 Emax at 10^-5M preincubated for 15 mins followed by urotensin-2 addition relative to KCl (reference value: 103 +/- 2%).
For assay [3] the target is unchanged. Briefly: Allosteric modulation of urotensin-2 receptor in Sprague-Dawley rat thoracic aorta assessed as change in URP-mediated aortic ring contraction by measuring URP Emax at 10^-5M preincubated for 15 mins followed by URP addition relative to KCl (reference value: 118 +/- 2%).
Assay [4] addresses T2, Urotensin-2 receptor (Homo sapiens) (UniProt Q9UKP6).
T2 sequence (whole entry): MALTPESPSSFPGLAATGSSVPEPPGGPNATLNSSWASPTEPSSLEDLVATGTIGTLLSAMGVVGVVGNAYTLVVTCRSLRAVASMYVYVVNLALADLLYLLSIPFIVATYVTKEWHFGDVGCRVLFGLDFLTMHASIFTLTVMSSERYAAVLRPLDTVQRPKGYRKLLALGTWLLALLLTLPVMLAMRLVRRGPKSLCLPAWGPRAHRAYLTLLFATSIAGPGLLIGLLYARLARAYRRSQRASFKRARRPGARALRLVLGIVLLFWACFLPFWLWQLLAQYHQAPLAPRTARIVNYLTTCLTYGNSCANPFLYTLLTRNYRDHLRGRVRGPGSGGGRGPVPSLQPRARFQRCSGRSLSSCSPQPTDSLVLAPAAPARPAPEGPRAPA
Briefly: Allosteric modulation of human urotensin-2 receptor expressed in HEK293 cells assessed as change in human urotensin-2-induced Gq activation by measuring urotensin-2 Emax at 10^-5 M preincubated for 30 mins followed by urotensin-2 addition by BRET assay (reference value: 100 +/- 3%). The assay is classed as cell-based. A general note: BRET reads energy transfer from a luciferase to a nearby fluorophore.

Assay [5] addresses T2, Urotensin-2 receptor (Homo sapiens). Briefly: Allosteric modulation of human urotensin-2 receptor expressed in HEK293 cells assessed as change in human urotensin-2-induced G12 activation by measuring urotensin-2 Emax at 10^-5 M preincubated for 30 mins followed by urotensin-2 addition by BRET assay (reference value: 100 +/- 6%). The assay is classed as cell-based.
The target is the same in assay [6]. Briefly: Allosteric modulation of human urotensin-2 receptor expressed in HEK293 cells assessed as change in URP-induced G12 activation by measuring URP Emax at 10^-5 M preincubated for 30 mins followed by URP addition by BRET assay (reference value: 100 +/- 7%). It counts as cell-based.
The target is the same in assay [7]. As to the kind of experiment: Agonist activity at human urotensin-2 receptor expressed in HEK293 cells assessed as G12 activation at 10^-5 M […] by BRET assay. The assay is classed as cell-based. The method, boiled down: (§1)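 HEK293-UT cells were transfected with a polycistronic BRET biosensor, 2.5 μg for Gq or 0.5 μg for G12, and grown about 40 h. They were then held 2 h in PBS with 0.1% glucose. The analogue (10−5 M) was added alone with coelenterazine 400A. The GFP10/RlucII ratio (515/410 nm) was read over 5 min and normalized to hUII or URP at 10−5 M.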

For assay [8] the target is unchanged. Briefly: Agonist activity at human urotensin-2 receptor expressed in HEK293 cells assessed as Gq activation at 10^-5 M […] by BRET assay. The assay is classed as cell-based. The method, boiled down:
as §1

For assay [9] the target is unchanged. As to the kind of experiment: Allosteric modulation of human urotensin-2 receptor expressed in HEK293 cells assessed as change in URP-induced Gq activation by measuring URP Emax at 10^-5 M preincubated for 30 mins followed by URP addition by BRET assay (reference value: 100 +/- 3%). The assay is classed as cell-based.
Assay [10] has as its target T1, Urotensin-2 receptor (Rattus norvegicus). As to the kind of experiment: Allosteric modulation of urotensin-2 receptor in Sprague-Dawley rat thoracic aorta assessed as change in URP-mediated aortic ring contraction by measuring URP Emax at 1 uM preincubated for 15 mins followed by URP addition relative to KCl (reference value: 118 +/- 2%).
For assay [11] the target is unchanged. Briefly: Allosteric modulation of urotensin-2 receptor in Sprague-Dawley rat thoracic aorta assessed as change in human urotensin-2-mediated aortic ring contraction by measuring urotensin-2 Emax at 1 uM preincubated for 15 mins followed by urotensin-2 addition relative to KCl (reference value: 103 +/- 2%).

For `COc1ccc(CCC2=NN(CCCN)C(=O)N(Cc3ccc4ccccc4c3)c3ccccc32)cc1`, the Activity in assay [1] is below 8%. In addition, the Emax came to 55% in assay [2] and 41% in [3].

As to `NCCCN1N=C(/C=C/c2ccc(O)cc2)c2ccccc2N(Cc2ccc(-c3ccccc3)cc2)C1=O`, the Activity in [1] was below 8%. Besides, the Emax in assay [2] was found to be 51%; in assay [3], 115%.

On to `CNCCCCN1N=C(CCc2nc3ccccc3s2)c2ccccc2N(Cc2cccc3ccccc23)C1=O`, for which, in assay [1], the Activity was below 8%. For the same compound, the Emax in assay [2] and in [3] was 99% throughout.

For the compound `CNCCCN1N=C(CCc2nc3ccccc3s2)c2ccccc2N(Cc2ccc(-c3ccccc3)cc2)C1=O`, in assay [1], the Activity is below 8%. The results for the Emax in assay [2] and in assay [3] were 76% and 110%, respectively.

With `NCCCCN1N=C(CCc2nc3ccccc3s2)c2ccccc2N(Cc2cccc3ccccc23)C1=O`, the Activity in [1] was below 8%. Also, the figures for the Emax in assay [2] and in assay [3] were 100% and 124%, respectively.

For `NCCCCN1N=C(CCc2ccc(O)cc2)c2ccccc2N(Cc2ccc3ccccc3c2)C1=O`, the maximum response (Emax) in [4] was 83%; in assay [5] it was 98%; in assay [6] it was 90%; in [2], 98%; in assay [9], 78%; in assay [3], 75%. The Activity in [1] is below 8%. The result in assay [7] and in assay [8] was inactive.

Consider `COc1ccc(/C=C/C2=NN(CCCN)C(=O)N(Cc3ccc(-c4ccccc4)cc3)c3ccccc32)cc1`, for which the Activity in assay [1] was below 8%. For the same compound, the maximum response (Emax) in [2] was determined as 106%; in assay [3] it was 194%.

With `CNCCCCN1N=C(CCc2nc3ccccc3s2)c2ccccc2N(Cc2ccc3ccccc3c2)C1=O`, the Activity in [1] is below 8%. Also, the Emax is 87% in assay [2] and 114% in assay [3].

For the compound `NCCCCN1N=C(CCc2ccc(O)cc2)c2ccccc2N(Cc2ccc(-c3ccccc3)cc2)C1=O`, the Activity in [1] was below 8%. Further, the maximal response (Emax) in assay [2] is 118%; in assay [3], 86%.

`NCCCN1N=C(CCc2ccc(O)cc2)c2ccccc2N(Cc2ccc3ccccc3c2)C1=O`: the Activity in assay [1] is below 8%. Also, the figures for the Emax in [2] and in assay [3] were 107% and 96%, respectively.

On to `COc1ccc(CCC2=NN(CCCCN)C(=O)N(Cc3ccc(-c4ccccc4)cc3)c3ccccc32)cc1`, for which the Activity in assay [1] was below 8%. Moreover, the results for the Emax in assay [2] and in assay [3] were 82% and 84%, respectively.

For `COc1ccc(CCC2=NN(CCCCN)C(=O)N(Cc3ccc4ccccc4c3)c3ccccc32)cc1`, the Activity in assay [1] is below 8%. Further, the results for the Emax in [2] and in assay [3] were 55% and 72%, respectively.

Take `COc1ccc(/C=C/C2=NN(CCCCN)C(=O)N(Cc3ccc4ccccc4c3)c3ccccc32)cc1`: the Activity in [1] was below 8%. Besides, the Emax in assay [2] worked out at 108%; in [3] it was 110%.

On to `NCCCN1N=C(CCc2nc3ccccc3s2)c2ccccc2N(Cc2cccc3ccccc23)C1=O`, for which the Activity in assay [1] is below 8%. Also, the Emax worked out at 100% in assay [2] and 101% in assay [3].

For the compound `NCCCCN1N=C(/C=C/c2ccc(O)cc2)c2ccccc2N(Cc2ccc(-c3ccccc3)cc2)C1=O`, the maximum response (Emax) worked out at 92% in assay [4]; 103% in assay [5]; 72% in [6]; 48% in assay [2]; 92% in [9]; 118% in assay [3]. The Activity in [1] is below 8%. The result in [7] and in [8] was inactive.

On to `CNCCCCN1N=C(CCc2nc3ccccc3s2)c2ccccc2N(Cc2ccc(-c3ccccc3)cc2)C1=O`, for which the Activity in assay [1] is below 8%. Moreover, the Emax in [2] came out at 90%; in assay [3], 91%.

For `CC(C)[C@H](NC(=O)[C@@H]1CSSC[C@H](NC(=O)[C@H](C)N)C(=O)N[C@@H](Cc2ccccc2)C(=O)N[C@@H](Cc2ccc(-c3ccccc3)cc2)C(=O)N[C@@H](CCCCN)C(=O)N[C@@H](Cc2ccc(O)cc2)C(=O)N1)C(=O)O`, the Emax in assay [10] was 102%; in assay [11], 61%.

`NCCCN1N=C(/C=C/c2ccc(O)cc2)c2ccccc2N(Cc2ccc3ccccc3c2)C1=O`: in assay [1], the Activity was below 8%. The values for the Emax in [2] and in assay [3] were 59% and 111%, respectively.

`NCCCN1N=C(CCc2nc3ccccc3s2)c2ccccc2N(Cc2ccc(-c3ccccc3)cc2)C1=O`: the Activity in assay [1] was below 8%. The results for the Emax in assay [2] and in [3] were 75% and 99%, respectively.

As for `NCCCN1N=C(CCc2nc3ccccc3s2)c2ccccc2N(Cc2ccc3ccccc3c2)C1=O`, the maximum response (Emax) in assay [4] came out at 87%; in [5] it was 96%; in assay [6], 115%; in [2] it was 45%; in [9], 82%; in assay [3] it was 117%. For the same compound, the Activity in [1] is below 8%. The result in assay [7] and in [8] was inactive.

As for `NCCCCN1N=C(CCc2nc3ccccc3s2)c2ccccc2N(Cc2ccc(-c3ccccc3)cc2)C1=O`, the Activity in assay [1] was below 8%. In addition, the maximal response (Emax) is 68% in assay [2] and 112% in [3].

In the case of `NCCCN1N=C(CCc2ccc(O)cc2)c2ccccc2N(Cc2ccc(-c3ccccc3)cc2)C1=O`, the Activity in assay [1] was below 8%. The values for the Emax in assay [2] and in assay [3] were 95% and 90%, respectively.

Consider `COc1ccc(/C=C/C2=NN(CCCCN)C(=O)N(Cc3ccc(-c4ccccc4)cc3)c3ccccc32)cc1`, for which the Emax in assay [4] was determined as 80%; in [5] it was 96%; in assay [6], 106%; in [2], 83%; in assay [9] it was 83%; in assay [3] it was 284%. Besides, the Activity in [1] is below 8%. Further, the result in assay [7] and in assay [8] was inactive.

As to `NCCCCN1N=C(CCc2nc3ccccc3s2)c2ccccc2N(Cc2ccc3ccccc3c2)C1=O`, in assay [1], the Activity was below 8%. Besides, the figures for the Emax in assay [2] and in [3] were 73% and 111%, respectively.

For `COc1ccc(/C=C/C2=NN(CCCN)C(=O)N(Cc3ccc4ccccc4c3)c3ccccc32)cc1`, in [1], the Activity is below 8%. Also, the maximal effect (Emax) was determined as 76% in [2] and 120% in assay [3].

Take `NCCCCN1N=C(/C=C/c2ccc(O)cc2)c2ccccc2N(Cc2ccc3ccccc3c2)C1=O`: the Activity in assay [1] is below 8%. Besides, the maximum response (Emax) in assay [2] was found to be 55%; in [3] it was 114%.

Take `COc1ccc(CCC2=NN(CCCN)C(=O)N(Cc3ccc(-c4ccccc4)cc3)c3ccccc32)cc1`: the Activity in assay [1] was below 8%. The Emax came to 59% in assay [2] and 47% in assay [3].

What is called Emax is the maximal effect, on the per cent scale that the assay sets.
